Compounds with a hit are over-represented: about 3.7% of the library has one in this group of screens.
KCNQ1 inh: blocks the human KCNQ1 potassium channel | CHO-K1 KCNQ1, FluxOR thallium flux fluorescence; active compounds read high | B-score at 10 µM | AID 2642 | P51787 | 310,000 compounds, 1.3% hits;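 active means compounds whose thallium flux B-score, printed positive for inhibition, exceeds three library SD while starting fluorescence stays within three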;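 further: channel opened by potassium depolarization with thallium stimulus after 20 min compound exposure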
KCNQ1 act: potentiators or activators of human KCNQ1 potassium channel; 310,000 compounds, 0.35% hits; AID 2648; B-score at 10 µM; P51787; CHO-K1 KCNQ1, thallium flux FluxOR fluorescence; active compounds read high;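 active means fluorescence ratio B-score, a plate-corrected score, at least three library SD, with initial intensity B-score within 5 SD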
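Schedule – 37 °C overnight plating, 90-min dark dye load, 20-min compound pretreatment · System – stable KCNQ1 CHO-K1 line · Probe or stimulus – thallium- and potassium-containing depolarizing buffer · Measured by – kinetic FluxOR fluorescence, 10 s baseline plus 110 s post-stimulus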
KCNK3 block: human KCNK3 channel inhibition, primary screen; B-score at 10 µM; CHO-KCNK3 thallium flux, FluxOR fluorescence; active compounds read low; 340,000 compounds, 0.84% hits; AID 602410;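 active means B-score under library mean minus 4 SD, starting fluorescence ratio at most library mean plus 5 SD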;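 further: more negative B-score means stronger inhibition of thallium flux through KCNK3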
Target sequence (O14649 whole entry, looked up): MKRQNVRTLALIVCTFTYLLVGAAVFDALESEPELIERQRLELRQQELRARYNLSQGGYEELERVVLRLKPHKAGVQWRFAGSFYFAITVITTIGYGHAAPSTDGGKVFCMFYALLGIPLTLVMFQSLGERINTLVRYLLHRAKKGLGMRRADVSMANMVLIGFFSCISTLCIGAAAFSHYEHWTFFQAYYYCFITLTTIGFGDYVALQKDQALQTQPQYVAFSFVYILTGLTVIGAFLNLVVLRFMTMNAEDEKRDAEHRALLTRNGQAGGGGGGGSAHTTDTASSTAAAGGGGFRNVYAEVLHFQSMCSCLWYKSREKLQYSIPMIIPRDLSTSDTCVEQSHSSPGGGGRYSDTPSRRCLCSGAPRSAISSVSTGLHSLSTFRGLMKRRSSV
hERG protect: shields human hERG channel from block by proarrhythmic agents | activation (rescue from dofetilide block), less the hit threshold, % at 10 µM | 310,000 compounds, 0.51% hits | CHO-hERG, FluxOR thallium flux, dofetilide IC70 present | Q12809;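 active means activation above the mean of controls blocked by dofetilide plus 5 SD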;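 further: thallium influx through hERG after potassium depolarization seen as dye fluorescence rise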
Kir21 block: Kir2.1 (mouse) channel inhibition | P35561 | HEK293-Kir2.1, FluxOR thallium flux fluorescence; active compounds read low | B-score at 10 µM | 310,000 compounds, 0.85% hits | AID 1672;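 active means fluorescence ratio B-score at or below minus 3 SD of library scores, with starting-brightness B-score within 2 SD, cut at about -4.2 in these data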;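 further: channel flux triggered by added potassium and thallium sulfate stimulus; B-score of peak minus minimum fluorescence over baseline after thallium stimulus; more negative B-score means stronger Kir2.1 block with less thallium influx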
KCNK9 inh: human KCNK9 channel inhibition. HEK293 KCNK9, FluxOR thallium flux fluorescence; active compounds read low. B-score at 10 µM. 310,000 compounds, 1.2% hits;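 active means ratio B-score over 3 SD below the library mean, with starting fluorescence within 5 SD of its mean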;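 further: negative B-score means less thallium flux so channel inhibition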
KCNK9 block conf: human KCNK9 inhibitor confirmation. HEK293 KCNK9 cells, FluxOR thallium flux fluorescence. 4,900 compounds, 43% hits. inhibition, % at 10 µM. AID 492992. shares compounds with KCNK9 inh;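 active means thallium signal inhibited by more than 5 SD of the compound-free buffer control wells, on both duplicate plates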
Kir2-1 spec: tests whether KCNK9 modulators also affect mouse Kir2.1. shares compounds with KCNK9 inh. 4,900 compounds, 4% hits. inhibition, % at 10 µM. Kir2.1 cells, FluxOR thallium flux fluorescence. AID 492993;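 active means thallium signal drop more than 5 SD beyond the mean of the no-compound control wells, seen in both duplicate plates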;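 further: signal is fluorescence rise after thallium addition divided by baseline fluorescence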
HEK293 Tl ctr: second check of KCNK9 modulator effects in non-induced HEK293 cells | shares compounds with KCNK9 inh | FluxOR thallium flux | inhibition, % at 10 µM | 4,900 compounds, 40% hits;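 active means thallium signal drop beyond 5 SD of the untreated control mean, on both duplicate plates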
Each line names hits and unclear results; the compound was inactive in the other large screens (follow-up assays come after a bar, where shown); ! = a repeat was not active.

CC#CC(=O)N1CCCC(C(=O)c2ccc(SC)cc2)C1 (configuration not stated)	none
CNC(=O)COC(=O)c1ccc2c(c1)NC(=O)C1CCCN21 (configuration not stated)	none (no result: KCNK3 block)
C#CC(CC)(CC)NC(=O)c1cc(S(=O)(=O)N2CCCCC2)ccc1N1CCOCC1	none (no result: KCNQ1 inh, KCNQ1 act, hERG protect, Kir21 block, KCNK9 inh)
CCOC(=O)C1=CN(Cc2ccco2)S(=O)(=O)N(CC)C1c1ccc(F)c(Cl)c1 (configuration not stated)	none (no result: KCNQ1 inh, KCNQ1 act, hERG protect, Kir21 block, KCNK9 inh)
CN(C)c1nccc(N(Cc2ccccc2)Cc2ccccc2)c1C#N	none | KCNK9 block conf inactive | Kir2-1 spec inactive | HEK293 Tl ctr 24%
COc1cc(/C=N/NC(=O)C(=O)/C=C2\NC3(CCCC3)Cc3ccccc32)ccc1O	KCNK9 inh -11.4 | KCNK9 block conf 44.5% | Kir2-1 spec inactive | HEK293 Tl ctr 28.0%
CN(CCc1ccccc1)C(=O)c1cccc(NC(=O)Cc2cccc(NC(=O)C3CCCN(C(=O)c4ccccc4)C3)c2)c1 (configuration not stated)	none (no result: KCNQ1 inh, KCNQ1 act, hERG protect, Kir21 block, KCNK9 inh)
CCn1c(C)c(C(C)=O)c(N2CCN(c3ccccc3)CC2)nc1=S	none
CC(=O)Nc1ccc(NC(=O)c2cccc3c2-c2ccccc2C3=O)cc1	none
Cc1ccc(N(C)C(=O)c2ccc3c(Cl)c4c(nc3c2)CCC4)cc1C	none | KCNK9 block conf inactive | Kir2-1 spec inactive | HEK293 Tl ctr inactive
COc1ccc(-n2ncc3c2CC(C)(C)CC3NC(=O)CCn2cncn2)cc1 (configuration not stated)	none
CCOC(=O)C1CCN(C(=O)COC(=O)C23CC4CC(CC(C4)C2)C3)CC1	none (no result: KCNQ1 inh, KCNQ1 act, hERG protect, Kir21 block, KCNK9 inh)
O=C(OCc1ccc(Br)cc1)c1cccc(S(=O)(=O)N2CCCC2)c1	KCNK9 inh -12 | KCNK9 block conf inactive | Kir2-1 spec inactive | HEK293 Tl ctr 34%
COc1ccc(N=C2SC(CC(=O)Nc3ccccc3)C(=O)N2Cc2ccccn2)cc1 (configuration not stated)	none
COC(=O)[C@]1(CC(C)C)N[C@H](c2ccc(-c3cccc(Cl)c3)cc2)[C@@H]2C(=O)N(C)C(=O)[C@@H]21	KCNK9 inh -10.3 | KCNK9 block conf 54.5% | Kir2-1 spec inactive | HEK293 Tl ctr 40.5%
CN(C)CCN(Cc1ccccc1)c1ccnc(N(C)C)c1C#N	none
O=C1CC(N2CCC(Cc3ccccc3)CC2)C(=O)N1CCc1ccccc1 (configuration not stated)	none | KCNK9 block conf inactive | Kir2-1 spec inactive | HEK293 Tl ctr inactive
COCCSc1ccccc1C(=O)Nc1ccc(Br)cc1	KCNK9 inh -13 | KCNK9 block conf 44% | Kir2-1 spec inactive | HEK293 Tl ctr 25%
Cn1c(=O)c2c(SCC(=O)NC3CCCC3)nc(CC(C)(C)C)nc2n(C)c1=O	none
O=C(CCC(=O)c1ccc(Oc2ccccc2)cc1)Nc1cccc(Cl)c1Cl	none | KCNK9 block conf inactive | Kir2-1 spec inactive | HEK293 Tl ctr 26%
Clc1ccc(C2Nc3cccc4cccc(c34)N2)cc1Cl	none
Cn1c(-c2ccc([N+](=O)[O-])cc2)nc2ccccc21	none
CCCCn1c(SCC(=O)c2ccc(O)c(O)c2)nc2ccsc2c1=O	KCNK9 inh -16.2 | KCNK9 block conf 40.0% | Kir2-1 spec inactive | HEK293 Tl ctr inactive
CC(=O)OCc1c(C(F)(F)F)nn(C)c1Sc1ccccc1	none
Cc1ccc(C)c(N2CCN(CC3CCCCC3)CC2)c1	none | KCNK9 block conf inactive | Kir2-1 spec inactive | HEK293 Tl ctr inactive
COc1ccccc1N1CCN(CCCCOc2cccc3ccccc23)CC1	none | KCNK9 block conf inactive | Kir2-1 spec inactive | HEK293 Tl ctr inactive
CC(C)(C)c1cc(OC(=O)C2CCCC2)ccc1O	KCNK9 inh -8.19 | KCNK9 block conf 58.0% | Kir2-1 spec inactive | HEK293 Tl ctr inactive
CCNc1nc(NCC)n2c(SCC(=O)Nc3ccc(F)cc3)nnc2n1	none
COC(=O)c1cc(=O)n(-c2ccccc2)c(=Nc2ccccc2)s1	none
CC(NC(=O)CSCc1ccc(Br)cc1)c1ccccc1 (configuration not stated)	none
COc1ccccc1C#Cc1ccc2c(=O)c3ccccc3n(C)c2c1	KCNK9 inh -9.73 | KCNK9 block conf 44.0% | Kir2-1 spec inactive | HEK293 Tl ctr inactive
CN(CC(=O)NNC(=O)Cc1ccccc1F)S(=O)(=O)c1ccc(Cl)cc1	none
O=C(COC(=O)c1c2c(nc3ccccc13)CCCC2)Nc1ccc2c(c1)OCO2	KCNK9 inh -12.4 | KCNK9 block conf 48.0% | Kir2-1 spec inactive | HEK293 Tl ctr inactive
c1ccc2oc(-c3csc(NCC4CCCO4)n3)cc2c1 (configuration not stated)	none | KCNK9 block conf inactive | Kir2-1 spec inactive | HEK293 Tl ctr inactive
CCn1cc(CCCC(=O)NCc2cccc(OC)c2)c2ccccc21	none | KCNK9 block conf inactive | Kir2-1 spec inactive | HEK293 Tl ctr inactive
CC(C)C(=O)NC(c1ccc(Cl)cc1Cl)c1ccc2cccnc2c1O (configuration not stated)	none | KCNK9 block conf inactive | Kir2-1 spec inactive | HEK293 Tl ctr 28.5%
Cc1ccc(N2CCN(C(=S)c3ccc(-c4ccccc4[N+](=O)[O-])o3)CC2)cc1	none
CCCCCOC(=O)Cn1c(=O)oc2ccccc21	none
N#CC1(Cc2ccc([N+](=O)[O-])cc2)c2ccccc2C=CN1C(=O)c1ccccc1 (configuration not stated)	KCNK9 inh -12.1 | KCNK9 block conf 32.0% | Kir2-1 spec inactive | HEK293 Tl ctr 34.0%
CCc1ccccc1NC1c2ccccc2C(=O)N1Cc1ccco1 (configuration not stated)	none
O=C(COC(=O)CN1C(=O)NC2(CCCCC2)C1=O)Nc1cc(F)ccc1F	none (no result: KCNQ1 inh, KCNQ1 act, hERG protect, Kir21 block, KCNK9 inh)
Cc1ccccc1NC(=O)Cc1nc(COC(=O)c2ccc(S(C)(=O)=O)c([N+](=O)[O-])c2)cs1	none (no result: KCNQ1 inh, KCNQ1 act, hERG protect, Kir21 block, KCNK9 inh)
